Screens: PubChem BioAssay, Johns Hopkins Ion Channel Center
Shown are actives, neighbours in structure and some others; about 2.3% of the full set was active somewhere.
TRPC4 act: activators of mouse TRPC4 channel; B-score at 10 µM; Q9QUQ5; 310,000 tested, 0.49% active; HEK293 TRPC4beta/mu-opioid, Fluo4 calcium fluorescence; hits give high values; AID 2237;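 active = B-score above 5 SD of library B-scores, and initial fluorescence ratio not above library mean plus 5 SD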;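 also: positive B-score marks a calcium rise read as TRPC4 activation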
Target sequence (Q9QUQ5 whole entry, looked up): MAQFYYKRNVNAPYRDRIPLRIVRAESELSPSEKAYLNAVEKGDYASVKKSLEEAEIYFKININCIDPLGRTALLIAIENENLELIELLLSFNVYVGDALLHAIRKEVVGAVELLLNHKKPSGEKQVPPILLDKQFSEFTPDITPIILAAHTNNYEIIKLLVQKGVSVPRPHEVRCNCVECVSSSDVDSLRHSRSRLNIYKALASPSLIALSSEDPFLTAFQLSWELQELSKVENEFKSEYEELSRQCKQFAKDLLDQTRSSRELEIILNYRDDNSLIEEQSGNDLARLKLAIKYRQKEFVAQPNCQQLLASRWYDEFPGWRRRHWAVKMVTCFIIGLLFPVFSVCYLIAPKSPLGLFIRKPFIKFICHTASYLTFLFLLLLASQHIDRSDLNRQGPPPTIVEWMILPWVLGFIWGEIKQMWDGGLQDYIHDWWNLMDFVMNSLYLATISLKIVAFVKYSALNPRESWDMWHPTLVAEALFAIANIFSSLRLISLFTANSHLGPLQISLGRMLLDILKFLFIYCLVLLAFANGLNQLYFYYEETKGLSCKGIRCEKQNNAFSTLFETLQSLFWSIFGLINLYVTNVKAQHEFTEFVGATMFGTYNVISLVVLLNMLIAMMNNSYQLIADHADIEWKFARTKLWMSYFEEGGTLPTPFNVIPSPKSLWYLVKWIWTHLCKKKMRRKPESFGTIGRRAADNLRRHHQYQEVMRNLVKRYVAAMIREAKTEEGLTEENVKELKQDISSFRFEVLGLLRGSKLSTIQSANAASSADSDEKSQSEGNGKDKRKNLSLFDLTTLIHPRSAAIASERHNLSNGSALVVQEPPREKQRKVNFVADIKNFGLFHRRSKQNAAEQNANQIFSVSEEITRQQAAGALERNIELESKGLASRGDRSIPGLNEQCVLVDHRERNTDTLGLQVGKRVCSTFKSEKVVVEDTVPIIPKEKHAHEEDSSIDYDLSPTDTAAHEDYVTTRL
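Test system: HEK293 cells stably co-expressing mouse TRPC4beta and mu-opioid receptor | Schedule: Fluo4 dye loading 45 min at room temperature, 110 s recording | Measured by: Kinetic Fluo4 calcium fluorescence, 5 s baseline at 1 Hz | Evaluation: B score of integrated ratio | Controls: Buffer (low) and maximal DAMGO (high)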
TRPC4 potent: allosteric potentiators of mouse TRPC4 channel. 310,000 tested, 0.42% active. HEK293 TRPC4beta/mu-opioid, DAMGO EC20, Fluo-4 Ca2+ flux; hits give high values. Q9QUQ5. B-score at 10 µM;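 active = B-score of calcium response area above 5 SD of library B-scores, with initial fluorescence ratio within 5 SD of library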;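 also: B-score of integrated fluorescence ratio over time as area under calcium response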
TRPC4 inh: inhibitors of mouse TRPC4 channel; Q9QUQ5; HEK293 TRPC4beta/mu-opioid, DAMGO-evoked Fluo4 calcium flux; hits give low values; B-score at 10 µM; 300,000 tested, 0.39% active; AID 2247;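 active = B-score over 3 SD under the library average, no early fluorescence shift, positive overall ratio signal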
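material = TRPC4beta/mu-opioid receptor HEK293 cell line | probe or stimulus = sequential submaximal and maximal DAMGO stimulation | compound dosing = one concentration per compound | measured by = Fluo4 Ca2+ flux fluorescence | evaluation = integrated fluorescence ratio relative to baseline, converted to per-well B score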
TRPC6 activator: mouse TRPC6 channel activation | Q61143 | HEK293-TRPC6 membrane potential dye fluorescence; hits give high values | B-score at 10 µM | 310,000 tested, 0.13% active | AID 2550;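 active = B-score of the integrated fluorescence ratio above library mean plus 3 SD, and starting fluorescence ratio within library mean plus 5 SD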;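 also: higher score means more depolarization so channel activation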
TRPC6 inhibitor: mouse TRPC6 channel inhibition; Q61143; HEK293-TRPC6, membrane potential dye, ACh-evoked depolarization; hits give low values; B-score at 10 µM; 310,000 tested, 1.1% active;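 active = B-score under library mean minus 3 SD, initial fluorescence not abnormally high, positive integrated signal ratio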;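 also: B-score derived from integrated fluorescence ratio over the kinetic read; more negative B-score means stronger inhibition of depolarization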
* = called active by the depositor; i = inactive.

SMILES	TRPC4 act	TRPC4 potent	TRPC4 inh	TRPC6 activator	TRPC6 inhibitor
COCCNC(=O)CN(C(=O)CCC(=O)Nc1ccccn1)c1ccc(C)c(C)c1	i	i	i	i	i
CCCCn1c(N)c(N(CCOC)C(=O)c2cc(-c3ccc(OC)cc3)nc3ccccc23)c(=O)[nH]c1=O	i	i	i	i	i
CCOc1ccccc1CN1CCNC(=O)C1CC(=O)NCCc1ccccn1 (stereo not drawn)	88*	i	i	i	i
CN(C)c1ccc(NC(=O)CN2CCN(S(=O)(=O)c3cc(Cl)ccc3Cl)CC2)cc1	i	i	i	i	i
CCOC(=O)c1oc2ccccc2c1CN1CCN(C)CC1	i	i	i	i	i
O=C(Cc1ccc([N+](=O)[O-])cc1)Nc1ccc2c(c1)OCO2	i	i	i	i	i
Cc1cc(S(=O)(=O)Nc2ccc(C(=O)NCC(c3ccco3)N3CCCCC3)cc2)ccc1F (stereo not drawn)	i	i	i	i	i
CN1CCN(c2ccc(S(=O)(=O)N3CCCCC3)cc2NC(=O)COc2cccc(Cl)c2)CC1	i	13*	i	i	i
COc1ccc(C(=O)NCC(=O)c2ccccc2)cc1	i	i	i	i	i
Cc1c(C(=O)N2CCOCC2)sc(NC(=O)c2ccccc2F)c1C#N	i	i	i	i	i
CCCCCc1c(O)nc(SCCN(C)C)[nH]c1=O	93*	i	i	i	i
Cc1cc([N+](=O)[O-])ccc1NC(=O)CN1C2CCC1CC(NC(=O)NC13CC4CC(CC(C4)C1)C3)C2 (stereo not drawn)	i	i	i	i	i
c1ccc2nc3ccccc3nc2c1	i	i	i	i	i
Cc1cc(OCC(=O)NC2CCCCC2)ccc1Cl	i	27*	i	i	i
COc1cccc(NC(=O)c2ccc(NCCCN3CC(C)CC(C)C3)c([N+](=O)[O-])c2)c1 (stereo not drawn)	i	14*	i	i	i
CCCc1nnc(SCC(=O)O)n1CC	i	i	i	i	i
CCOc1ccc(CSC(=N)N)cc1Cl	120*	i	i	i	i
CC1=CC(C)(C)N2C(=O)C3(SCC(=O)N3c3ccc(O)cc3)c3cc(C)cc1c32 (stereo not drawn)	i	10*	i	i	i
CCN1C(=O)c2cccc3c(S(=O)(=O)Nc4ccccc4OC)ccc1c23	76*	i	i	i	i
CCCCCc1ccc(OCCOCCn2c[n+](C)c3ccccc32)c(CCCCC)c1	51*	i	i	i	i
O=C(c1cc2c(ccc3ccccc32)o1)N1CCN(c2ncc(C(F)(F)F)cc2Cl)CC1	80*	i	i	i	i
C[n+]1c2n(c3ccccc31)N=C(c1ccc(-c3ccccc3)cc1)CS2	i	i	i	i	i
CCc1ccc(NC(=S)N(Cc2ccccc2)Cc2ccccn2)cc1	i	i	i	i	i
Cc1cccc(OCC(O)Cn2c(=N)n(CCN3CCCCC3)c3ccccc32)c1 (stereo not drawn)	i	i	i	i	i
Cn1c(N2CCC(C(N)=O)CC2)nc2c1c(=O)n(Cc1ccc(Br)cc1)c(=O)n2C	i	15*	i	i	i
SMILES	TRPC4 act	TRPC4 potent	TRPC4 inh	TRPC6 activator	TRPC6 inhibitor
COc1cccc(C2=NN(C(=O)c3ccco3)C(c3ccco3)C2)c1 (stereo not drawn)	i	i	-6*	i	i
Cc1cccc(-c2sc(Nc3ccccc3)n[n+]2-c2ccc(F)cc2)c1	i	i	i	i	i
CCCCCCc1cc2cc(-c3nnc(-c4cc(OC)c(OC)c(OC)c4)o3)c(=O)oc2cc1O	i	40*	i	i	i
O=C(COc1ccc(F)cc1)c1c(O)cc(O)cc1O	i	i	-6*	i	i
CCOc1ncccc1C(=O)NCC(c1ccccc1)N(C)C (stereo not drawn)	126*	i	i	i	i
Cc1nn(-c2ccccc2)c(Cl)c1/C=N/Nc1ccc(S(=O)(=O)Nc2ccccc2C(=O)O)cc1[N+](=O)[O-]	i	i	-6*	i	i
Clc1cccc(OCCCN2CCCC2)c1Cl	i	i	i	i	i
Cc1ccc2nc(/N=C(\N)NC(=O)NC3CCCCC3)nc(C)c2c1	55*	i	i	i	i
COC(=O)CCCNC(=O)c1ccc(OC2CCN(CCc3ccccc3)CC2)cc1	79*	i	i	i	i
Cn1ncc(C#N)c1/N=C/N(Cc1ccccc1)Cc1ccccc1	i	16*	i	i	i
O=C1c2ccccc2NC(c2ccc(O)c(O)c2)N1c1ccccc1Cl (stereo not drawn)	i	i	i	i	i
Cc1cc(NC(=O)CSCC(=O)Nc2ccccc2Oc2ccccc2)no1	i	i	i	i	i
CNC(=S)N/N=C(\C)c1ccc(C(C)(C)C)cc1	i	11*	i	i	i
COc1ccc2c(Cl)c(-c3nnc(SCC(N)=O)n3C)sc2c1	i	i	i	i	i
COc1ccc(Cl)cc1-n1c(=S)sc2c(=O)[nH]c(SCC(=O)C(C)(C)C)nc21	i	i	i	i	i
CCN1CCN(c2ccc(S(=O)(=O)N3CCCCC3)cc2NC(=O)C(C)Oc2ccc(F)cc2)CC1 (stereo not drawn)	96*	i	i	i	i
CCOc1ccccc1NC(=O)CN(c1ccc(OC)cc1)S(=O)(=O)c1c(C)[nH]c(=O)[nH]c1=O	i	20*	i	i	i
COC(=O)C1(Cc2ccc(O)c(CC3OC3(C)C)c2)OC(=O)C(O)=C1c1ccc(O)cc1 (stereo not drawn)	i	i	i	i	i
Cc1ccccc1N=C(NO)c1cccnc1	i	i	i	i	i
COc1ccc(OC)c(-c2cc(C3CCN(c4cc(Cl)nc(N)n4)CC3)[nH]n2)c1	i	12*	i	i	i
COc1ccc(C(=O)NNC(=S)NC(=O)c2ccc(F)cc2)cc1Br	49*	i	i	i	i
Fc1ccc(C(c2nnnn2Cc2ccco2)N2CCN(C3CCCCC3)CC2)cc1 (stereo not drawn)	196*	i	i	i	i
Cc1ccc(Cn2c(=N)c(C(=O)NC3CCCC3)cc3c(=O)n4ccccc4nc32)cc1	66*	78*	i	i	i
COCc1cc(C)nc(N/N=C/c2ccc(Cl)c(Cl)c2)c1C#N	i	i	i	i	i
COC(=O)c1ccccc1N=Nc1c(N)[nH][nH]c1=O	47*	82*	i	i	i
CCOc1ccccc1N1CCN(C(=O)c2ccc(-c3ccc(OC(C)=O)cc3)cc2)CC1	i	i	i	i	i
